Reference: ChEMBL document CHEMBL1135466, “Potent antimalarial febrifugine analogues against the plasmodium malaria parasite” (J Med Chem, 2002)
pEC50: −log10 of the molar value.

Key:
[1] = In vitro antimalarial activity against the Plasmodium falciparum FCR3; format: functional
FM3A [2] = experiment: Selectivity ratio of cytotoxicity against FM3A cells to antimalarial activity against Plasmodium falciparum FCR3; format: functional, Mus musculus
FM3A [3] = experiment: In vitro cytotoxicity against mouse mammary FM3A cells; format: cell-based
Plasmodium berghei [4] = experiment: (§1) In vivo antimalarial activity against Plasmodium berghei infected mice (Mus musculus); format: functional
In short: (§2)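 Infected mice were dosed, and activity is reported as the doses giving 50% and 90% effect (ED50 and ED90), in µmol/kg.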

Plasmodium berghei [5] = experiment: as §1; format: functional; in short: as §2; remark: listed apart in the source

SMILES	pEC50 [1]	Selectivity (FM3A [2])	pEC50 (FM3A [3])	ED50 (Plasmodium berghei [4])	ED50 (Plasmodium berghei [5])	ED90 (Plasmodium berghei [4])
O=C(CC1NCCC[C@@H]1O)Cn1cnccc1=O (some centres undefined)		>32	< 4.72			
O=c1c2ccccc2ncn1C[C@@H]1C[C@@H]2[C@@H](O)CCCN2CO1		1027	5.42	82 µmol/kg	> 180 µmol/kg	
O=c1c2ccccc2ccn1CC1(O)CC2NCCC[C@@H]2O1 (some centres undefined)	5.68	>3	< 5.20			
O=c1c2ccccc2ncn1C[C@@H]1C[C@@H]2[C@H](O)CCCN2CO1	6.08	>30	< 4.60			
O=C(CC1NCCC[C@@H]1O)Cn1ccc2ccccc2c1=O (some centres undefined)	6.30	>32	< 4.80			
CNc1ccccc1C(=O)NC1[C@@H](O)C[C@@H]2[C@@H](O)CCCN2C1(C)C (some centres undefined)	6.22	>28	< 4.77			
CC1(C)[C@@H](n2cnc3ccccc3c2=O)C(=O)C[C@@H]2[C@@H](O)CCC[N+]21[O-] (some centres undefined)	7.00	>290	< 4.54			
CC1(C)[C@@H](n2cnc3ccccc3c2=O)C(=O)C[C@@H]2C(=O)CCCN21	8.72	>3105	5.23			
CC1(C)[C@@H](N2CNc3ccccc3C2=O)[C@@H](O)C[C@@H]2[C@@H](O)CCCN21	6.38	>38	< 4.80			
CC1(C)[C@@H](n2cnc3ccccc3c2=O)C=C[C@@H]2[C@@H](O)CCCN21	5.32	>7	< 4.49			
CC1(C)[C@@H](n2cnc3ccccc3c2=O)CC[C@@H]2[C@@H](O)CCCN21	6.08	>27	< 4.66			
COC1=C[C@@H]2[C@@H](O)CCCN2C(C)(C)[C@H]1n1cnc2ccccc2c1=O	5.89	>51	< 4.18			
O=c1c2ccccc2ncn1C[C@@H](O)CC1NCCC[C@@H]1O (some centres undefined)	7.70	750		2.9 µmol/kg		22 µM/kg
O=c1ccncn1CC1(O)CC2NCCC[C@@H]2O1 (some centres undefined)	7.40	175	5.15			
O=C(CC1NCCCC1=O)Cn1cnc2ccccc2c1=O (centres undefined)	7.70	500	5.00	1.3 µmol/kg		6.2 µM/kg
C[C@@H]1CC[C@H]2[C@@H](C)C(=O)O[C@@H]3O[C@@]4(C)CC[C@@H]1[C@]32OO4 [ARTEMISININ]	8.00	1000				46 µM/kg
CCN(CC)CCCC(C)Nc1ccnc2cc(Cl)ccc12 (centres undefined) [CHLOROQUINE]	7.74			4.7 µmol/kg		9.4 µM/kg
O=C(C[C@@H]1NCCC[C@H]1O)Cn1cnc2ccccc2c1=O [FEBRIFUGINE]	6.15	243		1 µmol/kg		5 µM/kg
O=c1c2ccccc2ncn1CC1(O)C[C@@H]2NCCC[C@@H]2O1 (some centres undefined) [ISOFEBRIFUGINE]	8.47	53		211 µmol/kg		>267 µM/kg

Further lines, with some results ahead:

pEC50 [1]	SMILES	Selectivity (FM3A [2])	pEC50 (FM3A [3])	ED50 (Plasmodium berghei [4])	ED50 (Plasmodium berghei [5])	ED90 (Plasmodium berghei [4])
8.55	CC1(C)[C@H](n2cnc3ccccc3c2=O)C(=O)C[C@H]2[C@@H](O)CCCN21	857				
8.80	CC1(C)[C@@H](n2cnc3ccccc3c2=O)C(=O)C[C@@H]2[C@@H](O)CCCN21	238				
5.32	CCOC(=O)N1CCC[C@H](O)C1CC(=O)Cn1cnc2ccccc2c1=O (some centres undefined)	>3.5	< 4.77			
8.07	COCO[C@H]1CCCN2CO[C@H](Cn3cnc4ccccc4c3=O)C[C@H]12	291	5.60			
6.52	CC1(C)[C@@H](n2cnc3ccccc3c2=O)[C@H](O)C[C@@H]2[C@@H](O)CCCN21	283	4.07			
6.40	CC1(C)[C@@H](n2cnc3ccccc3c2=O)[C@@H](O)C[C@@H]2[C@@H](O)CCCN21	70	5.55			
6.10	CC1(C)[C@H](n2cnc3ccccc3c2=O)[C@H](O)C[C@H]2[C@@H](O)CCCN21	>30	< 4.62			
7.72	CC(=O)O[C@H]1CCCN2[C@H]1CC(=O)[C@@H](n1cnc3ccccc3c1=O)C2(C)C	368	5.15			
5.15	CC(=O)O[C@H]1CCCN2[C@H]1C[C@@H](OC(C)=O)[C@@H](n1cnc3ccccc3c1=O)C2(C)C	>3	< 4.68			
6.40	CC(=O)O[C@H]1CCCN2[C@H]1C[C@@H](O)[C@@H](n1cnc3ccccc3c1=O)C2(C)C	>28	< 4.96			
5.47	CC1(C)[C@H](n2cnc3ccccc3c2=O)[C@@H](O)C[C@H]2[C@@H](O)CCCN21	>28	< 4.00			
8.44	CC(=O)O[C@H]1CCCN2[C@@H]1CC(=O)[C@H](n1cnc3ccccc3c1=O)C2(C)C	361	5.89			
6.04	CC(=O)O[C@H]1CCCN(C(C)=O)C1CC(=O)Cn1cnc2ccccc2c1=O (some centres undefined)	>32	< 4.54			
